Compound activity from PubChem BioAssay.
The entries come from a sample that favours hits as a whole.
DTT redox prof: compounds producing H2O2 with reducing agent – biochemical, NIH compound library profiling, artefact control for MLSCN library redox annotation, primary screen | DTT-dependent redox cycling H2O2, phenol red/HRP absorbance; 100% = 100 µM peroxide control, 0% = buffer | activation, % at 10 µM | 200,000 compounds, 0.03% hits | AID 878;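 active = activation of at least 50% relative to the plate's high and low controls in the primary single-dose screen; inactive = activation below 50%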;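 also: compound incubated with DTT at 0.8 mM final as the reducing agent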
Diaphorase inh: inhibits diaphorase or chemically oxidizes, flagging diaphorase assay artifacts. inhibition, % at 20 µM. 190,000 compounds, 0.69% hits. diaphorase resazurin-to-resorufin fluorescence, NADH, 16 min; bacterial (C. kluyveri) enzyme, not human;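 active = primary screen inhibition at 20 µM above a set limit, cut at about 50% in these data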
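Test system: bacterial diaphorase enzyme (C. kluyveri); Quantity: 0.14 U/mL diaphorase, enzyme working solution; Times: reaction incubation of 16 min at room temperature; Measured by: fluorescence of resorufin formed from resazurin, Ex 544/Em 590 nm; Benchmarks: positive control minus NADH, DMSO neutral control.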
G6PDH CS: inhibits Leuconostoc G6PDH, flagging false hits in G6PDH-based assays; 200,000 compounds, 0.12% hits; Purified L. mesenteroides G6PDH, diaphorase/resazurin coupled fluorescence, 45 min; inhibition, % at 5 µM
PfGluPho inh: PfG6PD (Plasmodium falciparum) enzyme inhibition. PfGluPho enzyme, NADPH resazurin-diaphorase fluorescence. inhibition, % at 20 µM. 350,000 compounds, 0.78% hits;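 active = inhibition reaching at least a set limit at 20 µM in the primary screen, cut at about 59% in these data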
Diaphorase act: counter-screen for diaphorase-based assays: diaphorase activators and chemical reducers | Diaphorase/resazurin coupled assay, resorufin fluorescence, 16 min; hits give high values; 1 = vehicle wells, 0 = NADH-free wells | activation factor at 20 µM | 190,000 compounds, 0.005% hits;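 active = diaphorase activity raised at least twofold by the compound at 20 µM; inactive = activation factor below 2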
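Test system: Clostridium kluyveri diaphorase, purified enzyme. Buffer or medium: 50 mM HEPES pH 7.4 buffer plus MgCl2 and Tween 20. Also added: 0.114 mM NADH and 0.1 mM resazurin, final amounts. Dosing: compound 20 µM once, DMSO 1%. Schedule: 16 min enzyme reaction, ambient temperature. Detection: fluorescence of resorufin, 544 nm excitation, 590 nm emission.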
L major viab: reduces viability of Leishmania major promastigotes | resazurin fluorescence viability | inhibition, % at 10 µM | 200,000 compounds, 9% hits;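 also: promastigotes grown with compound for 44 hours at 28 °C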
PfGluPho conf: PfG6PD inhibition, single-dose confirmed | AID 504753 | shares compounds with PfGluPho inh | 2,400 compounds, 34% hits | recombinant PfGluPho, NADPH-diaphorase-resazurin fluorescence | inhibition, % at 20 µM;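 active = inhibition of at least 50% at 20 µM in any single replicate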
Diaphorase 10uM: inhibits diaphorase or oxidizes, flagging false PfG6PD hits. shares compounds with PfGluPho inh. diaphorase-coupled resazurin reduction, fluorescence, NADPH 10 uM. inhibition, % at 20 µM. 820 compounds, 39% hits;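 active = average inhibition reaching 50% or more with the compound at 20 µM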;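 also: resorufin red fluorescence formed as diaphorase reduces resazurin using NADPH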
Diaph ctr 30uM: inhibits diaphorase or oxidizes, flagging false PfG6PD hits | 820 compounds, 29% hits | shares compounds with PfGluPho inh | inhibition, % at 20 µM | AID 504863 | Diaphorase/resazurin coupled assay, resorufin fluorescence, 30 uM NADPH;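 active = inhibition averaging 50% or more, tested at 20 µM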
Of the large screens only hits and unclear results are named; the others gave an inactive call (follow-up assays come after a bar, where shown). Rule as the data show it, unless noted: active = inhibition above about 50%; inactive = the rest.

Cc1cc(C(=O)Nc2ccc(Cl)cc2)c(C)n1-c1ccccc1	PfGluPho inh 98 (no result: DTT redox prof, Diaphorase inh, G6PDH CS, Diaphorase act, L major viab) | PfGluPho conf inactive
Oc1ccc(C23CC4CC(CC(C4)C2)C3)cc1O	PfGluPho inh 82.6 (no result: DTT redox prof, Diaphorase inh, G6PDH CS, Diaphorase act, L major viab) | PfGluPho conf 70.9 | Diaphorase 10uM inactive | Diaph ctr 30uM inactive
CCOc1ccc2nc(NCCNC(=O)Nc3ccccc3)c(C#N)cc2c1	none
CCc1nnc(N/N=C/c2c(C)[nH]c3ccccc23)n1N	PfGluPho inh 60.2 | PfGluPho conf inactive
CCN(CC)c1ccc(/C=N/N2CCN(Cc3ccccc3)CC2)cc1	none
CS/C(=C/[N+](=O)[O-])Nc1cccc2c1C(C)CC2(C)C (stereo not given)	none
Cc1ccc(C(=O)OCC(=O)c2c[nH]c3ccccc23)cc1	none
COc1ccc(NC(=O)C2C(=O)N(CCO)C3(C)CC2c2ccccc2O3)cc1 (stereo not given)	PfGluPho inh 69 | PfGluPho conf inactive
COc1ccc(NC(=O)C2(S(=O)(=O)c3ccc(C)cc3)CC2)cc1OC	none (no result: DTT redox prof, Diaphorase inh, G6PDH CS, Diaphorase act, L major viab)
O=C(CSc1nc2cc(Cl)ccc2s1)c1cc2ccccc2o1	PfGluPho inh 64 | PfGluPho conf inactive
CCOC(=O)c1c(NC(=O)C(Sc2ccccc2)c2ccccc2)sc(C(N)=O)c1C (stereo not given)	PfGluPho inh 61 | PfGluPho conf inactive
CCN1CCN(C(=S)c2ccc(Cl)c(Cl)c2)CC1	PfGluPho inh 59, L major viab 90 | PfGluPho conf 55 | Diaphorase 10uM inactive | Diaph ctr 30uM inactive
Cc1ccc(C(=O)Nc2nnc(SCC(=O)N3CCCc4ccccc43)s2)cc1	none
Cc1csc(NC(=O)c2cc3c(s2)CCCCC3)n1	PfGluPho inh 77 | PfGluPho conf inactive
CCn1cc(/C=N/NC(=O)c2ccc(C#N)cc2F)c2ccccc21	PfGluPho inh 107 | PfGluPho conf 89 | Diaphorase 10uM 81 | Diaph ctr 30uM 64
Cc1ccc(-n2c(N)c(C(N)=O)sc2=S)cc1	PfGluPho inh 69 | PfGluPho conf inactive
COC(=O)CCC(=O)OC1(C)C(=O)C=C2C=C(C3CC3)N(CCCOC(C)C)C=C2C1=O (stereo not given)	PfGluPho inh 68.2 (no result: DTT redox prof, Diaphorase inh, G6PDH CS, Diaphorase act, L major viab) | PfGluPho conf inactive
Cc1ccccc1Oc1ccc2c(c1)[C@@H]1C[C@H]3[C@@H](C(=O)N1CC2)[C@H](C)ON3C	none (no result: DTT redox prof, Diaphorase inh, G6PDH CS, Diaphorase act, L major viab)
c1ccc2c(c1)CCN(c1nc3cc4c(cc3s1)OCCO4)C2	PfGluPho inh 64.1 | PfGluPho conf inactive
O=C(NCCC(=O)N1CCN(Cc2c(F)cccc2Cl)CC1)c1ccc(Cl)cc1	none (no result: DTT redox prof, Diaphorase inh, G6PDH CS, Diaphorase act, L major viab)
COc1ccc(-c2cccc(NC(=O)c3ccc4c(c3)OCO4)c2)nn1	none (no result: DTT redox prof, Diaphorase inh, G6PDH CS, Diaphorase act, L major viab)
COc1cccc(-c2nc(-c3ccccc3)c(-c3ccccc3)[nH]2)c1OCC(=O)O	none (no result: DTT redox prof, Diaphorase inh, G6PDH CS, Diaphorase act, L major viab)
COC1=CC(=O)c2c(ccc3ncnc(N)c23)C1=O	PfGluPho inh 127.3 (no result: DTT redox prof, Diaphorase inh, G6PDH CS, Diaphorase act, L major viab) | PfGluPho conf 108.2 | Diaphorase 10uM 99.4 | Diaph ctr 30uM 100.5
Clc1ccc(Cl)c(-c2nn3c(COc4ccccc4)nnc3s2)c1	PfGluPho inh 60.3 | PfGluPho conf inactive
Cc1ccc(NC(=O)C2C(=O)N(CCO)C3(C)CC2c2ccccc2O3)cc1 (stereo not given)	PfGluPho inh 65 | PfGluPho conf inactive
